In ChEMBL document CHEMBL4304791, “DABMA: A Derivative of ABMA with Improved Broad-Spectrum Inhibitory Activity of Toxins and Viruses” (ACS Med Chem Lett, 2019):
Active and inactive are the calls of the source. No cut-off for these calls is given here.

How the values were obtained:
[1] = tested on: L929; assay: Cytoprotective activity in Pseudomonas aeruginosa exotoxin induced toxicity in mouse L929 cells assessed as protection factor after 18 hrs by liquid scintillation analysis relative to untreated control; type: functional
Outline: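 L929 cells were intoxicated with increasing doses of Pseudomonas exotoxin A for 18 h with compound (30 μM) or DMSO present. Protein synthesis was measured; duplicate wells, mean ± SD, one representative experiment (n = 3).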

[2] = tested on: Vero; assay: Inhibition of TcsL-induced cytotoxicity against African green monkey Vero cells assessed as reversal of toxin-induced cell rounding at 30 uM in presence of TcsL after 16 hrs by inverted microscopic analysis; type: functional, cell-based; details: Chlorocebus sabaeus
Outline: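 Vero cells were given compound (30 μM) or DMSO, then increasing doses of TcdB for 4 h or TcsL for 16 h. Cell rounding was imaged by inverted microscope. Rounded cells were counted and normalised to total Hoechst-counterstained cells (>100 cells per treatment).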

[3] = Cytotoxicity against human A549 cells assessed as reduction in cell viability incubated for 24 hrs by Alamar blue assay; type: cell-based
Outline: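 A549 cytotoxicity by Alamar Blue viability assay; duplicate wells, mean ± SD, one representative experiment (n = 3).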

[4] = tested on: Lyssavirus rabies; assay: Antiviral activity against RABV infected in BSR cells preincubated for 4 hrs followed by viral infection and further incubated with compounds for 24 hrs by immunostaining-based assay; type: functional, organism-based
Outline: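 BSR cells were pretreated 4 h with compound, then infected with RABV (MOI = 14) for 1 h. Cells were washed and kept with compound for 24 h, then fixed and immunostained for the RABV ribonucleocapsid (RNP). Nuclei and RNP images from 15 fields per well (>10,000 cells) were used to calculate percent inhibition.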

[5] = tested on: A549; assay: Induction of morphological changes in human A549 cells assessed as change in golgi apparatus at 30 uM incubated for 24 hrs by cyto-painter dye based inverted microscopic method; type: functional, cell-based
[6] = tested on: A549; assay: Inhibition of diphtheria induced toxicity in human A549 cells assessed as protection fold at 30 uM incubated for 20 hrs followed by replacement of [14c]-Leucine containing medium and measured after 4 hrs by liquid scintillation analysis relative to ABMA; type: functional
Outline: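 Single-concentration screen: 30 μM compound on A549 cells with increasing DT concentrations, read as protein synthesis inhibition. Protection fold was calculated with ABMA as the positive control.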

[7] = tested on: A549; assay: Induction of lysosomal activation in human A549 cells at 30 uM incubated for 2 hrs by LysoTracker Red staining based confocal microscopic analysis; type: functional, cell-based
Outline: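 A549 cells were pretreated 2 h with compound (30 or 60 μM) or DMSO, then stained with LysoTracker Deep Red (50 nM, 30 min) plus Hoechst. Intensity was read from 3 × 3 fields per well (10,000 cells/well) by imaging reader; mean ± SEM, n = 4; confocal images.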

[8] = tested on: A549; assay: Inhibition of diphtheria induced toxicity in human A549 cells assessed as protection factor at 15 uM incubated for 20 hrs followed by replacement of [14c]-Leucine containing medium and measured after 4 hrs by liquid scintillation analysis relative to untreated control; type: functional
Outline: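 A549 cells were incubated with Baf A1 (0.15 nM), DABMA (15 μM), both, or DMSO vehicle before DT was added, with the compounds kept present throughout. Toxin protection was read as protein synthesis and expressed as protection factor.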

[9] = tested on: HUVEC; assay: Cytotoxicity against HUVEC assessed as reduction in cell viability at >100 uM incubated for 20 hrs and measured after 2 hrs by Alamar blue assay; type: cell-based; details: human

With `COc1ccc(Br)cc1CNC12CC3CC(C)(CC(C)(C3)C1)C2` the “fold change (FC)” value [1] was 4.8, the inhibition [2] was “Active” and the CC50 at 24 h [3] was 120 µM. For the same compound, the inhibition [4] was “Active”, the Activity [5] was “inactive” and the “fold change (FC)” value [6] was 18.5. The Activity [7] was “Active”, the “fold change (FC)” value [8] was 6.3 and the Activity [9] was “Toxic”.
